From paper PMC10373183 (ACS Omega, 2023) come the findings set out here.

Molecules are shown by their SMILES. “Also recorded” adds a separate entry of the source.

A word on the GI50: it is the concentration at which growth is held to half of that of the control.

Data set [1] in a line: LDH release cytotoxicity assay. The conditions noted are these: human, U937 cells. In kind it is cell-based. The procedure, abridged: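 U937 cells plated and exposed to test compound at several concentrations for 4 h at 37 °C, with Triton X-100 as positive cytotoxicity control. Plates spun 1000 RPM for 5 min. Supernatants mixed with LDH detection reagent for 10 min in the dark at room temperature, then read at OD 490 nm. LC50 fitted from percent activity.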
(In general: LDH in the medium is a marker of cell lysis.)

Data set [2] deals with U937 cells. The experiment in a line: CellTiter-Glo Luminescent cell viability assay. To be noted: for inhibition at 25 µM / inhibition at 50 µM / inhibition at 100 µM / inhibition at 200 µM / GI50: Homo sapiens; for inhibition at 25 µM / inhibition at 50 µM / inhibition at 100 µM / inhibition at 200 µM: U-937, 72 h, read-out: percent inhibition at various concentrations of compounds (CellTiter-Glo, antiproliferative); for GI50: U-937, read-out: antiproliferative (U937) GI50; for antiproliferative activity (in words): U937 cells, CellTiter-Glo, four concentrations. It counts as cell-based, human. The procedure, abridged: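 U937 cells incubated 72 h with test compound at four concentrations; CellTiter-Glo reagent added at equal volume, shaken 2 min to lyse, then held 10 min at room temperature before luminescence read. Viability = RLU test × 100/RLU control, converted to percent inhibition. GI50 fitted from percent inhibition. Mitomycin C positive control; DMSO diluent as negative control.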

`Cc1nn(C)c(C)c1S(=O)(=O)NCCc1ccccc1` [MR-S1-4, 1,3,5-Trimethyl-N-phenethyl-1H-pyrazole-4-sulfonamide]: in data set [1], the inhibition at 4 h, 12.5 µM is -2.9%; the inhibition at 4 h, 25 µM is -2.2%; the inhibition at 4 h, 50 µM is -0.9%; the inhibition at 4 h, 100 µM was -1.8%. In data set [2], the inhibition at 25 µM was 33%, the inhibition at 50 µM was determined as 19.2%, the inhibition at 100 µM stood at 37.8% and the inhibition at 200 µM came to 23.2%. In addition, in data set [2], the GI50 is over 200 µM and the “antiproliferative activity (in words)” value was “impotent; also recorded: less anti-proliferative activity”.

With `Cc1nn(C)c(C)c1S(=O)(=O)NCCc1ccc(Cl)cc1` [MR-S1-6, N-(4-Chlorophenethyl)-1,3,5-trimethyl-1H-pyrazole-4-sulfonamide], in data set [1], the inhibition at 4 h, 12.5 µM is 3.3%; the inhibition at 4 h, 25 µM was -1.3%; the inhibition at 4 h, 50 µM was -2%; the inhibition at 4 h, 100 µM was -1.6%. Moreover, in data set [2], the inhibition at 25 µM was 40.5%, the inhibition at 50 µM stood at 17.9%, the inhibition at 100 µM came out at 28.4% and the inhibition at 200 µM was found to be 44.2%. The GI50 in data set [2] is over 200 µM.

In the case of `Cc1nn(C)c(C)c1S(=O)(=O)NCCc1cccc(Cl)c1` [MR-S1-8, N-(3-Chlorophenethyl)-1,3,5-trimethyl-1H-pyrazole-4-sulfonamide], in data set [1], the inhibition at 4 h, 12.5 µM came to 2.9%; the inhibition at 4 h, 25 µM is -1.3%; the inhibition at 4 h, 50 µM came to 1.8%; the inhibition at 4 h, 100 µM amounted to 0.4%. Further, in data set [2], the inhibition at 25 µM was found to be 25.1%, the inhibition at 50 µM was found to be 28.4%, the inhibition at 100 µM amounted to 34.6% and the inhibition at 200 µM was 47.4%. Further, in data set [2], the GI50 was over 200 µM.

Consider `Cc1n[nH]c(C)c1S(=O)(=O)NCCc1cccc(Cl)c1` [MR-S1-7, N-(3-Chlorophenethyl)-3,5-dimethyl-1H-pyrazole-4-sulfonamide], for which, in data set [1], the inhibition at 4 h, 12.5 µM was -2%; the inhibition at 4 h, 25 µM was -2.4%; the inhibition at 4 h, 50 µM was found to be 0.9%; the inhibition at 4 h, 100 µM is -3.1%. Besides, in data set [2], the inhibition at 25 µM was 14.5%, the inhibition at 50 µM came out at 13.4%, the inhibition at 100 µM amounted to 24.2% and the inhibition at 200 µM is 51.6%. Further, in data set [2], the GI50 was over 200 µM.

For the compound `COc1ccc(CCNS(=O)(=O)c2c(C)n[nH]c2C)cc1OC` [MR-S1-9, N-(3,4-Dimethoxyphenethyl)-3,5-dimethyl-1H-pyrazole-4-sulfonamide], in data set [1], the inhibition at 4 h, 12.5 µM is -2.7%; the inhibition at 4 h, 25 µM came to 2.7%; the inhibition at 4 h, 50 µM is 2.4%; the inhibition at 4 h, 100 µM was -2.4%. In data set [2], the inhibition at 25 µM is -0.5%, the inhibition at 50 µM was -26.2%, the inhibition at 100 µM was -21.2% and the inhibition at 200 µM is 2%. Moreover, in data set [2], the GI50 is over 200 µM and the “antiproliferative activity (in words)” value is listed as “impotent; also recorded: less anti-proliferative activity”.

In the case of `Cc1n[nH]c(C)c1S(=O)(=O)N[C@H](C)c1cccc2ccccc12` [MR-S1-14, (R)-3,5-Dimethyl-N-(1-(naphthalen-1-yl)ethyl)-1H-pyrazole-4-sulfonamide], in data set [1], the inhibition at 4 h, 12.5 µM is -2.4%; the inhibition at 4 h, 25 µM was -4%; the inhibition at 4 h, 50 µM is -0.9%; the inhibition at 4 h, 100 µM is -3.1%. In data set [2], the inhibition at 25 µM amounted to 27.6%, the inhibition at 50 µM was determined as 32.9%, the inhibition at 100 µM is 68.7% and the inhibition at 200 µM worked out at 98.9%. Also, in data set [2], the GI50 turned out to be 9.4 µM and the “antiproliferative activity (in words)” value is “good antiproliferative activity; also recorded: most potent”.
